Measured values from PubChem BioAssay AID602424 (Sanford-Burnham Center for Chemical Genomics, 2012).
Activity calls are given as the source filed them.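 Rule for the calls: active = IC50 at or below 20 µM; inactive = the rest.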

target: Glucose-6-phosphate 1-dehydrogenase (Homo sapiens) (UniProt P11413); assay: blockers of human G6PD activity – biochemical, fluorescence, dose response, set 4, selectivity assay for PfG6PD antimalarial inhibitor project, SAR follow-up (AID 602424); details: recombinant human G6PD, NADPH-diaphorase-resazurin fluorescence
Sequence (P11413 whole entry, looked up): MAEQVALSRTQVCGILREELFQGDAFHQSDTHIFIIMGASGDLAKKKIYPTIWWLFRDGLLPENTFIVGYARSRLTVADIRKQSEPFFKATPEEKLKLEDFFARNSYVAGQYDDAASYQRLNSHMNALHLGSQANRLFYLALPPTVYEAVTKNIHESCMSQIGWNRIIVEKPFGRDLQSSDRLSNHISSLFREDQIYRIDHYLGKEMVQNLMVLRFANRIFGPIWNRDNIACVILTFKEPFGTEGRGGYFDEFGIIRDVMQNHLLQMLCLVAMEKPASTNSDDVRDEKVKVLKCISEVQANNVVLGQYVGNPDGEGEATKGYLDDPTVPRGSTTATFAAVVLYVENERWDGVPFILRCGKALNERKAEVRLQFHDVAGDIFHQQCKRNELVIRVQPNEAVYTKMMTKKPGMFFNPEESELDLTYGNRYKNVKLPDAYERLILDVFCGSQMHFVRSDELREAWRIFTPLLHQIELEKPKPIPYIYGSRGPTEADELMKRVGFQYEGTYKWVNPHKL
Method in brief: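 Schedule: 90 min enzyme reaction at room temperature, in dark / Test system: human glucose-6-phosphate dehydrogenase enzyme (hG6PD) / Control set: no-substrate wells as low control / Signal: diaphorase-coupled resazurin fluorescence from NADPH, excitation 530 nm, emission 590 nm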

| Structure (SMILES) | IC50 |
| --- | --- |
| CCN1CCC[C@@H]1CNC(=O)c1ccc2c(c1)NC(=O)c1cc(C)ccc1S2 | > 80 µM (inactive) |
| CCCCN1CCCC1CNC(=O)c1ccc2c(c1)NC(=O)c1ccccc1S2 (configuration not stated) | > 80 µM (inactive) |
| O=C(NC[C@H]1CCCN1)c1ccc2c(c1)NC(=O)c1ccccc1S2 | > 80 µM (inactive) |
| CCCN1CCC[C@@H]1CNC(=O)c1ccc2c(c1)NC(=O)c1ccccc1S2 | > 80 µM (inactive) |
| CCN1CCCCC1CNC(=O)c1ccc2c(c1)NC(=O)c1ccccc1S2 (configuration not stated) | > 80 µM (inactive) |
| CCCN1CCC(NC(=O)c2ccc3c(c2)NC(=O)c2ccccc2S3)C1 (configuration not stated) | > 80 µM (inactive) |
| CN1CCCCC1CNC(=O)c1ccc2c(c1)NC(=O)c1ccccc1S2 (configuration not stated) | > 80 µM (inactive) |
| CCN1CCC[C@@H]1CNC(=O)c1ccc2c(c1)NC(=O)c1cccc(C)c1S2 | > 80 µM (inactive) |
| CCCCCCN1CCCC1CNC(=O)c1ccc2c(c1)NC(=O)c1ccccc1S2 (configuration not stated) | > 80 µM (inactive) |
| CCN1CCC[C@@H]1CNC(=O)c1ccc2c(c1)NC(=O)c1cc(F)ccc1S2 | > 80 µM (inactive) |
| CCCN1CCCCC1CNC(=O)c1ccc2c(c1)NC(=O)c1ccccc1S2 (configuration not stated) | > 80 µM (inactive) |
| CCN1CCC[C@@H]1CNC(=O)c1ccc2c(c1)NC(=O)c1ccc(F)cc1S2 | > 80 µM (inactive) |
| CN1CCCC1CNC(=O)c1ccc2c(c1)NC(=O)c1ccccc1S2 (configuration not stated) | > 80 µM (inactive) |
| O=C(NCC1CCCCN1)c1ccc2c(c1)NC(=O)c1ccccc1S2 (configuration not stated) | > 80 µM (inactive) |
| CCN1CCC(NC(=O)c2ccc3c(c2)NC(=O)c2ccccc2S3)C1 (configuration not stated) | > 80 µM (inactive) |
| CN1CCC(NC(=O)c2ccc3c(c2)NC(=O)c2ccccc2S3)C1 (configuration not stated) | > 80 µM (inactive) |
| CCN1CCC[C@@H]1CNC(=O)c1ccc2c(c1)NC(=O)c1ccccc1N2 | > 80 µM (inactive) |
